The results in this text go back to ChEMBL document CHEMBL4325899, “Synthesis and photocytotoxic activity of [1,2,3]triazolo[4,5-h][1,6]naphthyridines and [1,3]oxazolo[5,4-h][1,6]naphthyridines” (Eur J Med Chem, 2019).

Data set [1] has as its system MCF7. Kind of data set: Induction of ROS generation in human MCF7 cells at 0.5 to 2 uM preincubated for 30 mins followed by irradiation at 1.5 J/cm2 for 2 hrs in presence of NAC by H2DCFDA probe-based fluorescence assay. It counts as functional, cell-based. In outline: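 This is the DCF assay in MCF7 cells run as for irradiated samples (30 min compound, 10 µM H2DCFDA, 1.5 J/cm²). Before treatment, cells were pre-incubated with N-acetylcysteine at […]. Fluorescence was read 2 h after light exposure, relative to irradiated untreated controls, with three independent experiments.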

In data set [2] the test system is A-375. Put plainly: Phototoxicity against human A375 cells preincubated for 5 mins followed by compound washout and subsequent UV irradiation at 1.5 J/cm2 for 5 mins measured after 72 hrs by MTT assay. The class given is functional, cell-based. The following applies: A-375, light or radiation study. The gist of the method: (§1)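 Compounds were diluted in DMSO (0.5% final), applied in triplicate for 5 min, then washed out with PBS. After medium removal, cells were irradiated on ice for 5 min at 365 nm (1.5 J/cm²) and then kept 72 h at 37 °C. Viability was read by MTT at 540 nm and expressed relative to 0.5% DMSO controls given the same treatment. EC50 is the concentration killing 50%, as the mean ± SD of at least three experiments.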
On the technique in general: Tetrazolium assays rely on reduction of a dye to a coloured formazan, in cell work by metabolically active cells.

Data set [3] relates to MCF7. Put plainly: Phototoxicity against human MCF7 cells preincubated for 5 mins followed by compound washout and subsequent UV irradiation at 1.5 J/cm2 for 5 mins measured after 72 hrs by MTT assay. It counts as functional, cell-based. The following applies: MCF7, light or radiation study. In outline: as §1
Data set [4] is described as follows: Dark toxicity against human HT-29 cells preincubated for 5 mins followed by compound washout and measured after 72 hrs by MTT assay. It counts as cell-based. The gist of the method:
(§2)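 Cells were plated and allowed to attach overnight. Compounds were diluted in DMSO (0.5% final), with each concentration in triplicate, and applied for 5 min. Cells were then washed in PBS and given fresh medium. Without irradiation, cells were held 72 h at up to 50 μM. MTT (5 mg/mL stock) was added for 4 h, crystals were dissolved in SDS/HCl overnight, and absorbance was read at 540 nm. CC50 is the concentration killing 50% of cells, taken as the mean of at least three experiments.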

A short description of data set [5]: Dark toxicity against human MCF7 cells preincubated for 5 mins followed by compound washout and measured after 72 hrs by MTT assay. It counts as cell-based. The gist of the method: as §2
Data set [6] has as its system A-375. Put plainly: Phototoxicity index, ratio of CC50 for human A375 cells to EC50 for human A375 cells under UV irradiation at 1.5 J/cm2.
In data set [7] the test system is HT-29. Put plainly: Phototoxicity index, ratio of CC50 for human HT-29 cells to EC50 for human HT-29 cells under UV irradiation at 1.5 J/cm2.
Data set [8] relates to MCF7. Kind of data set: Phototoxicity index, ratio of CC50 for human MCF7 cells to EC50 for human MCF7 cells under UV irradiation at 1.5 J/cm2.
The nature of data set [9]: Selectivity index, ratio of EC50 for human MCF10A cells under UV irradiation at 1.5 J/cm2 to EC50 for human HT-29 cells under UV irradiation at 1.5 J/cm2. It counts as toxicity. Particulars: MCF10A cells versus HT-29 cells, read-out: Ratio EC50. The gist of the method: (§3)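 SI is the EC50 under irradiation in non-tumor MCF10A cells divided by the EC50 under irradiation in the tumor line. Both were MTT read-outs 72 h after 1.5 J/cm² at 365 nm.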

A short description of data set [10]: Selectivity index, ratio of EC50 for human MCF10A cells under UV irradiation at 1.5 J/cm2 to EC50 for human MCF7 cells under UV irradiation at 1.5 J/cm2. It counts as toxicity. Particulars: MCF10A cells versus MCF7 cells, read-out: Ratio EC50. The gist of the method:
as §3

Data set [11] has as its system MCF7. Kind of data set: Cell cycle arrest in human MCF7 cells assessed as accumulation of cells at G2/M phase at EC25 after 24 hrs under UV-irradiation by propidium iodide staining-based flow cytometric analysis (reference value: 26.3%). It counts as functional.
The test system of data set [12] is MCF7. Kind of data set: Induction of mitochondrial dysfunction in human MCF7 cells assessed as perinuclear clustering at 2 uM after 20 mins in presence of UV irradiation by Mitotracker Orange CMTM-ROS staining-based confocal microscopic analysis. The class given is functional, cell-based. In outline: (§4)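 MCF7 cells (4x10⁵) were plated on glass slides for 24 h. They were then loaded with MitoTracker Orange CMTM-ROS (150 nM) for 45 min in phenol-red-free, serum-free medium, before 2 µM compound and UV photoactivation. Cells were fixed in 2% PFA 20 min or 2 h after UV and imaged confocally (ex 543 nm, em 560–620 nm). PMA (400 nM) served as ROS-inducer control.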

The test system of data set [13] is MCF7. Put plainly: Induction of mitochondrial dysfunction in human MCF7 cells assessed as organelle swelling at 2 uM after 120 mins in presence of UV irradiation by Mitotracker Orange CMTM-ROS staining-based confocal microscopic analysis. The class given is functional, cell-based. The gist of the method: as §4
In data set [14] the test system is MCF7. Put plainly: Cell cycle arrest in human MCF7 cells assessed as accumulation of cells at S phase at EC75 after 24 hrs under UV-irradiation by propidium iodide staining-based flow cytometric analysis (reference value: 24.7%). It counts as functional.
Data set [15] relates to MCF7. Put plainly: Cell cycle arrest in human MCF7 cells assessed as accumulation of cells at G2/M phase at EC75 after 24 hrs under UV-irradiation by propidium iodide staining-based flow cytometric analysis (reference value: 26.3%). It counts as functional. On the technique in general: Flow cytometry measures light scatter and fluorescence of single cells or particles in a stream.

Data set [16] can be described thus: Drug localization in cytoplasm of human MCF7 cells at 2 uM measured after 30 to 60 mins by confocal microscopic analysis. Particulars: mcf7, 2 µM. The class given is ADME, subcellular.

Calls of active or inactive are those of the source. The calls are words filed in the database; no cut-off is given here.

One may read the EC50 as the concentration needed to bring the measured effect to its halfway point. A high value points to a less potent agent. Broadly, the CC50 is the concentration that lowers cell viability or growth by half. A high value points to better tolerance by the cells. On to `COc1ccc(-c2nc3c(nc(C)c4ccc(-c5ccccc5)nc43)o2)cc1`, for which the outcome in data set [1] was inactive. Besides, the 50% effective concentration (EC50) in data set [2] worked out at 11 nM; in data set [3] it was 10 nM. For the same compound, the CC50 at 72 h in data set [4] and in [5] was more than 50000 nM throughout. Also, the “Ratio CC50/EC50” value in [6] is listed as more than 4545; in [7], more than 4167; in data set [8], more than 5000. The selectivity ratio in data set [9] is 72; in data set [10] it was 86. In addition, the values for the Activity in [11], in data set [14] and in data set [15] were 26.8%, 26.3% and 26.9%, respectively. The outcome in data set [12] and in [13] was Active. Further, in [16], the Drug uptake entry is listed as “Active”.
